Assay [1] has as its system Rattus norvegicus. The assay is described as follows: Pressor activity in ganglion-blocked vagotomized rat assessed as rise in blood pressure at 250 ng/kg/min, iv administered as infusion measured after 3 mins relative to control. It counts as functional. An outline of the steps:
(§1)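 Vagotomized, ganglion-blocked rats were infused with the analogue. Rise in blood pressure (mmHg) was read at 3, 10 and 30 min of infusion. Values are mean ± error over several rats per analogue.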

Assay [2] has as its system Rattus norvegicus. The assay is described as follows: Pressor activity in ganglion-blocked vagotomized rat assessed as rise in blood pressure at 250 ng/kg/min, iv administered as infusion measured after 10 mins relative to control. Type of assay: functional. Summed up:
as §1

For assay [3], the system named is Rattus norvegicus. The assay is described as follows: Pressor activity in ganglion-blocked vagotomized rat assessed as rise in blood pressure at 250 ng/kg/min, iv administered as infusion measured after 30 mins relative to control. Type of assay: functional. Summed up: as §1
Assay [4] deals with Rattus norvegicus. The assay can be described thus: Pressor activity in ganglion-blocked vagotomized rat administered as bolus injection relative to [Asp1,Ile8]angiotension 2. It counts as functional. Summed up: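 Vagotomized, ganglion-blocked rats received a bolus injection of the analogue. Pressor activity is expressed as percent relative to [Asp¹,Ile⁸]angiotensin II, set at 100.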

A short description of assay [5]: Antagonist activity at angiotensin 2 receptor in rabbit aortic strip assessed as inhibition of contractile activity. Conditions: Oryctolagus cuniculus; read-out: pA2 (converted). An outline of the steps: (§2)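 Rabbit aortic strips; the antagonist opposes angiotensin II-induced contraction. pA₂ is the negative log molar antagonist concentration that reduces the effect of a doubled agonist concentration to that of a single one. It is derived as pA₂ = (log K₂)/n, where n is the slope of log(dose ratio − 1) vs. −log antagonist concentration and K₂ is the y-intercept.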

For assay [6], the species on record is Oryctolagus cuniculus. The assay can be described thus: Binding affinity to angiotensin 2 receptor in rabbit aortic strip. An outline of the steps: as §2
In assay [7] the test system is Rattus norvegicus. The assay is described as follows: Pressor activity in ganglion-blocked vagotomized rat assessed as angiotensin 2 ED20 at 250 ng/kg/min, iv administered as infusion measured during infusion.
Assay [8] deals with Rattus norvegicus. The assay is described as follows: Pressor activity in ganglion-blocked vagotomized rat assessed as rise in angiotensin 2 ED20 at 250 ng/kg/min, iv administered as infusion measured during infusion relative to untreated control.
Assay [9] concerns Rattus norvegicus. The assay is described as follows: Pressor activity in ganglion-blocked vagotomized rat assessed as rise in blood pressure at 250 ng/kg/min, iv administered as infusion measured after 3 mins relative to control.
For assay [10], the system named is Rattus norvegicus. The assay can be described thus: Pressor activity in ganglion-blocked vagotomized rat assessed as rise in blood pressure at 250 ng/kg/min, iv administered as infusion measured after 10 mins relative to control.
Assay [11] has as its system Rattus norvegicus. The assay can be described thus: Pressor activity in ganglion-blocked vagotomized rat assessed as rise in blood pressure at 250 ng/kg/min, iv administered as infusion measured after 30 mins relative to control.

Where a SMILES comes first, the peptide text is derived from it. [ ]: non-standard residue; d: D form. The star is where a group is joined. Guanidinoacetyl = N=C(N)NCC(=O)*; NMeI = CC[C@H](C)[C@H](NC)C(=O)O; Me2Gly = CN(C)CC(=O)*; Sar = CNCC(=O)O

As to `CC[C@H](C)[C@H](NC(=O)[C@H](Cc1ccc(O)cc1)NC(=O)[C@@H](NC(=O)[C@H](CCCNC(=N)N)NC(=O)CNC)C(C)C)C(=O)N[C@@H](Cc1cnc[nH]1)C(=O)N1CCC[C@H]1C(=O)N[C@H](C(=O)O)[C@@H](C)OC`, the Activity in assay [1] was found to be 13.82 mmHg; in assay [2] it was 15.88 mmHg; in assay [3], 15.06 mmHg. Further, the Ratio is given as 0.48 in [4] and 62.52 in assay [8]. Moreover, the Kb in [5] was 1.74 nM. Moreover, the log K in assay [6] came to 8.39. The ED20 in assay [7] is reported as 95.26 ng.
Consider `CC[C@H](C)[C@H](NC(=O)[C@H](Cc1ccc(O)cc1)NC(=O)[C@@H](NC(=O)[C@H](CCCNC(=N)N)NC(=O)CNC)C(C)C)C(=O)N[C@@H](Cc1cnc[nH]1)C(=O)N1CCC[C@H]1C(=O)N[C@@H](COC)C(=O)O`, for which the Activity worked out at 15.66 mmHg in assay [1], 16.16 mmHg in assay [2] and 11.16 mmHg in [3]. In addition, the Ratio in assay [4] came out at 0.49; in [8] it was 24.04. For the same compound, the Kb in assay [5] was 0.219 nM. This compound returned a log K in assay [6] of 5.58. The ED20 in [7] came to 37 ng.
For `CC[C@H](C)[C@H](NC(=O)[C@H](Cc1ccc(O)cc1)NC(=O)[C@@H](NC(=O)[C@H](CCCNC(=N)N)NC(=O)CNC(=N)N)C(C)C)C(=O)N[C@@H](Cc1cnc[nH]1)C(=O)N1CCC[C@H]1C(=O)N[C@H](C(=O)O)[C@@H](C)O` (Guanidinoacetyl-RVYIHPT-OH), the figures for the Ratio in assay [4] and in assay [8] were 0.15 and 1.02, respectively. The Kb in [5] is 58.9 nM. In [6], this compound yielded a log K of 2.12. Besides, the ED20 in assay [7] was 1.14 ng. Besides, the Activity was determined as 0.5 mmHg in assay [9], 0.75 mmHg in [10] and 3.5 mmHg in assay [11].
Turning to `CC[C@H](C)[C@H](NC)C(=O)N[C@@H](CCCNC(=N)N)C(=O)N[C@H](C(=O)N[C@@H](Cc1ccc(O)cc1)C(=O)N[C@H](C(=O)N[C@@H](Cc1cnc[nH]1)C(=O)N1CCC[C@H]1C(=O)N[C@H](C(=O)O)[C@@H](C)O)[C@@H](C)CC)C(C)C` (H-[NMeI]RVYIHPT-OH), the Ratio in assay [4] was determined as 0.12; in assay [8], 2.37. Moreover, the Kb in assay [5] is 20.9 nM. In addition, the log K in assay [6] was found to be 2.48. The ED20 in assay [7] worked out at 3.59 ng. Also, the Activity in [9] is recorded as 4.33 mmHg; in [10], 6.66 mmHg; in assay [11], 8.05 mmHg.
In the case of `CC[C@H](C)[C@H](NC(=O)[C@H](Cc1ccc(O)cc1)NC(=O)[C@@H](NC(=O)[C@H](CCCN=C(N)N)NC(=O)CNC)C(C)C)C(=O)N[C@@H](Cc1c[nH]cn1)C(=O)N1CCC[C@H]1C(=O)N[C@H](C(=O)O)[C@@H](C)O` (H-[Sar]RVYIHPT-OH), the Activity in assay [1] came out at 9.46 mmHg; in assay [2], 9.66 mmHg; in assay [3], 9.2 mmHg. The values for the Ratio in assay [4] and in [8] were 0.6 and 26.9, respectively. The Kb in [5] is 1.62 nM. The log K in assay [6] is 8.1. Further, the ED20 in [7] stood at 44.55 ng.
For `CC[C@H](C)[C@H](NC(=O)[C@H](Cc1ccc(O)cc1)NC(=O)[C@@H](NC(=O)[C@H](CCCNC(=N)N)NC(=O)CN(C)C)C(C)C)C(=O)N[C@@H](Cc1cnc[nH]1)C(=O)N1CCC[C@H]1C(=O)N[C@H](C(=O)O)[C@@H](C)O` (Me2Gly-RVYIHPT-OH), the Activity in assay [1] is recorded as 7.5 mmHg; in assay [2] it was 12.57 mmHg; in [3] it was 11.71 mmHg. Further, the Ratio is 0.38 in assay [4] and 4.49 in assay [8]. Also, the Kb in assay [5] was 29.5 nM. In addition, the log K in [6] is 2.83. For the same compound, in assay [7], the ED20 stood at 7.7 ng.
For the compound H-RVYIHPT-OH, the results for the Ratio in [4] and in assay [8] were 0.24 and 1.47, respectively. Further, in assay [5], the Kb was 29.5 nM. The log K in assay [6] came to 2.83. Moreover, the ED20 in assay [7] turned out to be 3.01 ng. The results for the Activity in [9], in assay [10] and in [11] were 0.5 mmHg, 1.5 mmHg and 4.5 mmHg, respectively.

These data come from ChEMBL document CHEMBL3244219, “Synthesis of [1-sarcosine, 8-O-methylserine]angiotensin II and 1-substituted analogues of [8-threonine]angiotensin II as antagonists of angiotensin II” (J Med Chem, 1977).
